The data set is described as follows: MTT cell toxicity assay. Format: cell-based. The settings on record: human, HeLa cells. An outline of the steps: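 HeLa cells grown in DMEM with 10% heat-inactivated FBS and 1% penicillin/streptomycin, 5% CO2, 37 °C. Exponentially growing cells were seeded at 2–6 × 10^3 per well and left 24 h, then exposed to graded test compound concentrations for 48 h. MTT (5 mg/mL stock) was added for 2–4 h at 37 °C. Formazan was dissolved in DMSO and read at 492 nm. Mean ± SD, n = 3.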
A general note: Tetrazolium dyes change colour on reduction, which living cells bring about.

SMILES strings stand for the structures.

Usually IC50 stands for the point on the concentration scale where inhibition reaches its midpoint. Read a high IC50 as weaker potency in that assay.

`NS(=O)(=O)NCCNc1nonc1C(=NO)Nc1ccc(F)c(Br)c1` [Epa, Epacadostat] came in with an IC50 at 48 h of over 40 µM.

Values taken from paper PMC7606109 (Acta Pharmaceutica Sinica. B, 2020).
